ChEMBL document CHEMBL1146825, “Triaryl methane derivatives as antiproliferative agents” (Bioorg Med Chem Lett, 2004)

The molecules below were run on NCI-H460 (assay: Effect of 25 uM compound on NCI-H460 non-small cell lung cancer cells cycle progression in G0G1 phase by flow cytometry). Conditions: not given.
Type: functional, Homo sapiens
Outline: (§1)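 NCI-H460 cells serum-starved 56 h, then released into complete medium containing compound (25 or 50 uM) or 0.1% DMSO vehicle for 16 h. Harvested, washed in cold PBS, fixed in 70% ethanol at 4 C for at least 4 h. Treated with ribonuclease and propidium iodide 30 min at 37 C. DNA content read by flow cytometry; percent of cells in G0-G1, S and G2-M.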

Question: For `OC(Cc1ccccc1)(c1ccccc1)c1ccccc1`, which Cell is on record?
Answer: 46.8%

What follows are molecules tested on NCI-H460 (assay: Effect of 50 uM compound on NCI-H460 non-small cell lung cancer cells cycle progression in G0G1 phase by flow cytometry). Conditions: not given.
Type: functional, Homo sapiens
Outline: as §1

Question: For `OC(Cc1ccccc1)(c1ccccc1)c1ccccc1`, which Cell is on record?
Answer: 69.91%

The molecules below were run on NCI-H460 (assay: Effect of 25 uM compound on NCI-H460 non-small cell lung cancer cells cycle progression in S phase by flow cytometry). Conditions: not given.
Type: functional, Homo sapiens
Outline: as §1

Question: `OC(Cc1ccccc1)(c1ccccc1)c1ccccc1` was tested. Which Cell did it give?
Answer: 44.63%

What follows are molecules tested on NIH3T3 (assay: Percent inhibition at 10 uM determined against mouse NIH 3T3 cells). Conditions: not given.
Type: functional
Outline: (§2)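 NIH 3T3 mouse fibroblasts given a mitogenic stimulus (e.g. PDGF or bFGF) for 10 h, then [3H]thymidine added. Cultured a further 21 h at 37 C, 5% CO2, then washed four times with DME. Acid-precipitable radioactivity extracted with cold 10% TCA, neutralized with 0.3 N NaOH, and counted by scintillation.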

Question: Which inhibition at 10 µM does the source give for `OC(c1ccccc1)(c1ccccc1)c1ccccc1` [TRIPHENYLMETHANOL] here?
Answer: 99%

Question: How did the inhibition at 10 µM turn out when `Oc1ccccc1C(O)(c1ccccc1)c1ccccc1Cl` (stereo not given) was run?
Answer: 99%

Question: For `OC(Cc1ccccc1)(c1ccccc1)c1ccccc1`, which inhibition at 10 µM is on record?
Answer: 98%

Question: How did the inhibition at 10 µM turn out when `O=[N+]([O-])c1ccc(C(O)(c2ccccc2)c2ccccc2)c(Cl)c1` was run?
Answer: 94%

Question: For `CCOC(c1ccccc1)(c1ccccc1)c1ccc(-c2ccccc2)cc1`, which inhibition at 10 µM is on record?
Answer: 99%

The molecules below were run on NCI-H460 (assay: Effect of 50 uM compound on NCI-H460 non-small cell lung cancer cells cycle progression in G2-M phase by flow cytometry). Conditions: not given.
Type: functional, Homo sapiens
Outline: as §1

Question: How did the Cell turn out when `OC(Cc1ccccc1)(c1ccccc1)c1ccccc1` was run?
Answer: 5%

Each molecule was assayed on NIH3T3 (assay: Mitogen-induced cell proliferation assay to evaluate the antiproliferative effect in NIH 3T3 cells). Conditions: Mus musculus.
Type: functional, cell-based
Outline: as §2

Question: Which IC50 does the source give for `Cc1ccc(C(O)(c2ccc(C)cc2)c2ccc(C)cc2)cc1` here?
Answer: 3000 nM

Question: Which IC50 does the source give for `N#CC(c1ccccc1)(c1ccccc1)c1ccc([N+](=O)[O-])cc1` here?
Answer: 1700 nM

Question: Which IC50 does the source give for `N#CC(c1ccccc1)(c1ccccc1)C1CCCCC1` here?
Answer: 900 nM

Question: For `Nc1ccc(C(O)(c2ccc(N)cc2)c2ccc(N)cc2)cc1`, which IC50 is on record?
Answer: 200 nM

Question: With `CCOC(=O)C(c1ccccc1)(c1ccccc1)N1CCCCC1` as the molecule, how does the IC50 read?
Answer: 2200 nM

Question: With `OC(c1ccccc1)(c1ccccc1)c1ccccc1` [TRIPHENYLMETHANOL] as the molecule, how does the IC50 read?
Answer: 2000 nM

Question: Which IC50 does the source give for `Oc1ccccc1C(O)(c1ccccc1)c1ccccc1Cl` (stereo not given) here?
Answer: 1000 nM

Question: How did the IC50 turn out when `OC(Cc1ccccc1)(c1ccccc1)c1ccccc1` was run?
Answer: 400 nM

Question: Which IC50 does the source give for `OC(c1ccccc1)(c1ccccc1)C1CCCCC1` here?
Answer: 9500 nM

Question: For `N#CC(c1ccccc1)(c1ccccc1)c1ccccc1Cl`, which IC50 is on record?
Answer: 2200 nM

Question: Which IC50 does the source give for `O=[N+]([O-])c1ccc(C(O)(c2ccccc2)c2ccccc2)c(Cl)c1` here?
Answer: 300 nM

Question: `OC(c1ccccc1)(c1ccccc1)c1ccc(Cl)cc1` was tested. Which IC50 did it give?
Answer: 800 nM

Question: `OC(c1ccccc1)(c1ccccc1)c1cccc2ccccc12` was tested. Which IC50 did it give?
Answer: 1600 nM

Question: `OC(c1ccccc1)(c1ccccc1)c1ccc(C(F)(F)F)cc1` was tested. Which IC50 did it give?
Answer: 3100 nM

Question: For `OC(c1ccccc1)(c1ccccc1)c1ccccc1Cl`, which IC50 is on record?
Answer: 2100 nM

Question: For `OC(c1ccccc1)(c1ccc(Br)cc1)c1ccc(Br)cc1`, which IC50 is on record?
Answer: 500 nM

Question: How did the IC50 turn out when `CCOC(c1ccccc1)(c1ccccc1)c1ccc(-c2ccccc2)cc1` was run?
Answer: 2200 nM

Question: `Clc1ccccc1C(c1ccccc1)c1ccccc1` [2-CHLOROPHENYL-BISPHENYLMETHANE(MAJOR)] was tested. Which IC50 did it give?
Answer: 3900 nM

Question: With `O=C(O)CC(c1ccccc1)(c1ccccc1)c1ccccc1Cl` as the molecule, how does the IC50 read?
Answer: 1200 nM

The molecules below were run on NCI-H460 (assay: Effect of 50 uM compound on NCI-H460 non-small cell lung cancer cells cycle progression in S phase by flow cytometry). Conditions: not given.
Type: functional, Homo sapiens
Outline: as §1

Question: With `OC(Cc1ccccc1)(c1ccccc1)c1ccccc1` as the molecule, how does the Cell read?
Answer: 25.09%

The molecules below were run on NCI-H460 (assay: Effect of 25 uM compound on NCI-H460 non-small cell lung cancer cells cycle progression in G2M phase by flow cytometry). Conditions: not given.
Type: functional, Homo sapiens
Outline: as §1

Question: `OC(Cc1ccccc1)(c1ccccc1)c1ccccc1` was tested. Which Cell did it give?
Answer: 8.57%
